The record followed here is ChEMBL document CHEMBL1146487, “New cytotoxic clerodane diterpenoids from the leaves and twigs of Casearia membranacea” (J Nat Prod, 2004).

One assay deals with PC-3. The assay can be described thus: Cytotoxicity against human PC3 cells after 48 hrs by SRB assay. Format: functional, cell-based. The note with it: PC-3, 48 h. An outline of the steps:
(§1)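 Cells seeded in RPMI 1640 with 5% FBS at 37 °C, 5% CO2. A time-zero plate set fixed with TCA at 24 h. Drug added, then 48 h further incubation. Cold-TCA fixation, 0.4% w/v SRB in 1% acetic acid for 10 min, acetic acid washes, dye dissolved in 10 mM Tris base, A515 read. IC50 = concentration giving 50% absorbance reduction versus untreated cells.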
(Sulforhodamine B stains cellular protein and so reports cell mass.)

The nature of assay [1]: Cytotoxicity against human Hep3B cells after 48 hrs by SRB assay. Format: functional, cell-based, Hep 3B2. In outline: as §1

For the compound `C=CC(=C)CC[C@]1(C)[C@H]2C[C@H](OC(=O)C(C)CC)C=C3[C@H](OC(=O)CCC)O[C@H](OC(C)=O)[C@@]32[C@H](OC(C)=O)[C@H](OC(C)=O)[C@@H]1C` (stereo not given in full), the IC50 in the assay with PC-3 came to 12800 nM; in assay [1], 16800 nM.
In the case of `C=CC(=C)CC[C@]1(C)[C@H]2C[C@H](OC(=O)C(C)CC)C=C3[C@H](OC(C)=O)O[C@H](OC(C)=O)[C@@]32[C@H](OC(=O)c2cccnc2)C[C@@H]1C` (stereo not given in full), the IC50 in the assay with PC-3 was found to be 13000 nM; in assay [1], 10800 nM.
As for `C=CC(=C)CC[C@]1(C)[C@H]2C[C@H](OC(=O)C(C)CC)C=C3[C@H](OC(C)=O)O[C@H](OC(C)=O)[C@@]32[C@H](O)C[C@@H]1C` (relative stereo), the results for the IC50 (with PC-3; in assay [1]) were 1800 nM and 2400 nM, respectively.
The matching figures for `C=CC(=C)CC[C@]1(C)[C@H]2C[C@H](OC(=O)C(C)CC)C=C3[C@H](OC(=O)CCC)O[C@H](OC(C)=O)[C@@]32[C@H](O)C[C@@H]1C` (relative stereo) [CASEAMEMBRIN A]: 1500 nM and 2300 nM.
For `C=CC(=C)CC[C@]1(C)[C@H]2C[C@H](OC(=O)C(C)CC)C=C3[C@H](OC)O[C@H](OC(C)=O)[C@@]32[C@H](O)C[C@@H]1C` (relative stereo) [CASEAMEMBRIN B], the half-inhibitory concentration (IC50) was 22200 nM in the assay on PC-3 and 18000 nM in assay [1].
On to `C=CC(=C)CC[C@]1(C)[C@H]2C[C@H](OC(=O)C(C)CC)C=C3[C@H](OC(=O)CCC)O[C@H](OC(C)=O)[C@@]32[C@H](O)[C@H](O)[C@@H]1C` (relative stereo) [CASEAMEMBRIN C], for which the IC50 stood at 600 nM in the assay with PC-3 and 800 nM in assay [1].
`C=CC(=C)CC[C@]1(C)[C@H]2C[C@H](OC(=O)C(C)CC)C=C3[C@H](OC(=O)CCC)O[C@H](OC(C)=O)[C@@]32[C@H](O)[C@H](OC(C)=O)[C@@H]1C` (relative stereo) [CASEAMEMBRIN D]: the values for the IC50 (in the assay with PC-3; in assay [1]) were 2400 nM and 1900 nM, respectively.
`C=CC(=C)CC[C@]1(C)[C@H]2C[C@@H](OC(=O)C(C)CC)C=C3[C@H](OC(C)=O)O[C@H](OC(C)=O)[C@@]32[C@H](O)C[C@@H]1C` (relative stereo) [CASEAMEMBRIN E]: the IC50 with PC-3 is 2900 nM; in assay [1], 2600 nM.
The matching figures for `C=CC(=C)CC[C@]1(C)[C@H]2C[C@H](OC(=O)C(C)CC)C=C(C=O)[C@@]2(C=O)[C@H](O)C[C@@H]1C` (relative stereo) [CASEAMEMBRIN F]: 3000 nM and 14700 nM.
For `CC(=O)O[C@H]1C(=O)[C@@]2(C)[C@H]([C@H](OC(=O)c3ccccc3)[C@]3(O)C[C@H](OC(=O)[C@H](O)[C@@H](NC(=O)c4ccccc4)c4ccccc4)C(C)=C1C3(C)C)[C@]1(OC(C)=O)CO[C@@H]1C[C@@H]2O` [PACLITAXEL], in that order: 16 nM and 31 nM.

Usually IC50 stands for the point on the concentration scale where inhibition reaches its midpoint. A lower IC50 goes with higher potency.
